Reference: paper PMC6045484 (ACS Omega, 2018)
≈ marks a conversion by molar mass, not a printed value.

Legend:
P. falciparum (D6) = assay: in vitro antimalarial activity, plasmodial LDH; type: cell-based, Plasmodium falciparum; details: Plasmodium falciparum, D6, 72 h, read-out: P. falciparum (D6) IC50
P. falciparum (W2) = assay: in vitro antimalarial activity, plasmodial LDH; type: cell-based, Plasmodium falciparum; details: Plasmodium falciparum, W2, 72 h, read-out: P. falciparum (W2) IC50, CQ-resistant W2 strain, 72 h
How it was run: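 P. falciparum-infected erythrocytes (2% parasitemia, 2% hematocrit) in RPMI 1640 with 10% human serum and 60 μg/mL amikacin. Exposed to test compound dilutions for 72 h at 37 °C under 90% N2/5% O2/5% CO2. LDH measured with Malstat reagent (30 min, room temperature), then NBT/PES for 1 h in the dark, stopped with 5% acetic acid, read at 650 nm. IC50 from dose-response curves.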

[1] = system: SK-MEL, KB, BT-549, SK-OV-3, VERO and LLC-PK1 cells; assay: cytotoxicity, neutral red uptake assay; type: cell-based, mammalian; details: highest test concentration 4760 ng/mL
How it was run: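 Cells seeded at 25 000/well and allowed 24 h to reach confluence. Test compound was then added and incubated 48 h. Viable cells were counted by a modified neutral red uptake method. The panel was four human cancer lines and two noncancerous mammalian kidney lines. Doxorubicin served as positive control and DMSO as negative control.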

[2] = system: L. donovani promastigotes; assay: in vitro antileishmanial activity, alamarBlue assay; type: cell-based, Leishmania donovani; details: Leishmania donovani, 48 h; for IC50: read-out: L. donovani IC50, promastigotes, 48 h; for IC90: read-out: L. donovani IC90, promastigotes, 48 h
C. albicans ATCC90028 = assay: in vitro antifungal activity; type: cell-based, Candida albicans; details: Candida albicans; for IC50: ATCC90028, read-out: C. albicans IC50; for MFC: ATCC90028, read-out: C. albicans MFC; for MIC: ATCC90028, read-out: C. albicans MIC
How it was run: (§1)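 Modified NCCLS broth method in Sabouraud dextrose. Inoculum set by OD630 to 1.5 × 10^3 CFU/mL. Test compound serially diluted in 20% DMSO/saline, duplicate wells, up to 20 μg/mL. Incubated 70–74 h at 35 °C; 530 nm read before and after. IC50 is 50% growth inhibition; MIC is no detectable growth. MFC from clear wells subcultured on agar. Amphotericin B control.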

C. neoformans ATCC90113 = assay: in vitro antifungal activity; type: cell-based, Cryptococcus neoformans; details: Cryptococcus neoformans; for IC50: ATCC90113, read-out: C. neoformans IC50; for MFC: ATCC90113, read-out: C. neoformans MFC; for MIC: ATCC90113, read-out: C. neoformans MIC
How it was run: as §1

A. fumigatus ATCC 90906 = assay: in vitro antifungal activity; type: cell-based, Aspergillus fumigatus; details: Aspergillus fumigatus; for IC50: ATCC90906, read-out: A. fumigatus IC50; for MFC: ATCC90906, read-out: A. fumigatus MFC; for MIC: ATCC90906, read-out: A. fumigatus MIC
How it was run: as §1

SA (ATCC29213) = assay: in vitro antibacterial activity; type: cell-based; details: Staphylococcus aureus; for IC50: ATCC29213, read-out: IC50 (concentration that affords 50% growth inhibition), SA; for MBC: ATCC29213, read-out: MBC (minimum bactericidal concentration), SA; for MIC: ATCC29213, read-out: MIC, SA
How it was run: (§2)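 Test compound serially diluted in 20% DMSO/saline and plated in duplicate, up to 20 μg/mL. Inoculum in cation-adjusted Mueller–Hinton broth, pH 7.3, set by OD630 to 5 × 10^5 CFU/mL. Incubated 16–20 h at 35 °C; 530 nm read before and after. IC50 is 50% growth inhibition; MIC is no detectable growth. MBC from clear wells subcultured on agar. Ciprofloxacin control.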

MRSA (ATCC33591) = assay: in vitro antibacterial activity; type: cell-based, methicillin-resistant Staphylococcus aureus; details: Staphylococcus aureus, ATCC33591|MRSA, read-out: MIC, MRSA
How it was run: as §2

[3] = system: M. intracellulare (ATCC23068); assay: in vitro antibacterial activity, modified alamarBlue procedure; type: cell-based, Mycobacterium intracellulare; details: Mycobacterium intracellulare; for IC50: ATCC23068, read-out: IC50 (concentration that affords 50% growth inhibition), M. intracellulare; for MBC: ATCC23068, read-out: MBC (minimum bactericidal concentration), M. intracellulare; for MIC: ATCC23068, read-out: MIC, M. intracellulare
How it was run: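 Modified alamarBlue microplate method. Test compound serially diluted in 20% DMSO/saline, duplicate wells, up to 20 μg/mL. Inoculum 2.0 × 10^6 CFU/mL in Middlebrook 7H9 with OADC, pH 7.3, containing 5% alamarBlue. Incubated 70–74 h at 37 °C, 10% CO2; fluorescence 544ex/590em read before and after. MIC: no blue-to-pink change. MBC by subculturing blue wells on agar. Ciprofloxacin control.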

SMILES	IC50 (P. falciparum (D6)) [µg/mL]	IC50 (P. falciparum (W2)) [µg/mL]	cytotoxicity CTX [1]	IC50 [2] [µg/mL]	IC90 [2] [µg/mL]	IC50 (C. albicans ATCC90028) [µg/mL]	MFC (C. albicans ATCC90028) [µg/mL]	MIC (C. albicans ATCC90028) [µg/mL]	IC50 (C. neoformans ATCC90113) [µg/mL]	MFC (C. neoformans ATCC90113) [µg/mL]	MIC (C. neoformans ATCC90113) [µg/mL]	IC50 (A. fumigatus ATCC 90906) [µg/mL]	MFC (A. fumigatus ATCC 90906) [µg/mL]	MIC (A. fumigatus ATCC 90906) [µg/mL]	IC50 (SA (ATCC29213)) [µg/mL]	MBC (SA (ATCC29213)) [µg/mL]	MIC (SA (ATCC29213)) [µg/mL]	MIC (MRSA (ATCC33591)) [µg/mL]	IC50 [3] [µg/mL]	MBC [3] [µg/mL]	also measured
COc1cc(NC(C)CCCN)c2nc(C(C)(C)C)ccc2c1Oc1ccc(Cl)c(Cl)c1 (stereo not drawn) [compound 55, N^4-(2-tert-Butyl-5-(3,4-dichlorophenoxy)-6-methoxyquinolin-8-yl)pentane-1,4-diamine]	0.14 (≈ 0.294 µM)	0.13 (≈ 0.273 µM)	NC (NC, not cytotoxic up to 4760 ng/mL (4.76 μg/mL))	11 (≈ 23.1 µM)	> 40	> 20	> 20	> 20	3.18 (≈ 6.67 µM)	5 (≈ 10.5 µM)	5 (≈ 10.5 µM)	> 20	> 20	> 20	5.96 (≈ 12.5 µM)	10 (≈ 21 µM)	10 (≈ 21 µM)	10 (≈ 21 µM)	9.51 (≈ 20 µM)	20 (≈ 42 µM)	MIC [3]: 20 µg/mL (≈ 42 µM)
CCCCCOc1c(OC)cc(NC(C)CCCNC(=O)C(N)CCCNC(=N)N)c2nc(C(C)(C)C)ccc12 (stereo not drawn) [compound 94, 2-Amino-N-(4-(2-tert-butyl-6-methoxy-5-(pentyloxy)quinolin-8-ylamino)pentyl)-5-guanidinopentanamide]	4.76 (≈ 8.53 µM)	4 (≈ 7.17 µM)	NC (NC, not cytotoxic up to 4760 ng/mL (4.76 μg/mL))	18 (≈ 32.3 µM)	32 (≈ 57.4 µM)	18.6 (≈ 33.4 µM)	20 (≈ 35.9 µM)	20 (≈ 35.9 µM)	1.41 (≈ 2.53 µM)	2.5 (≈ 4.48 µM)	2.5 (≈ 4.48 µM)	> 20	> 20	> 20	5.85 (≈ 10.5 µM)	20 (≈ 35.9 µM)	10 (≈ 17.9 µM)	10 (≈ 17.9 µM)	11.2 (≈ 20.1 µM)	20 (≈ 35.9 µM)	MIC [3]: 20 µg/mL (≈ 35.9 µM)
CCCCCOc1c(OC)cc(NC(C)CCCNC(=O)C(N)CC(C)C)c2nc(C(C)(C)C)ccc12 (stereo not drawn) [compound 95, 2-Amino-N-(4-(2-tert-butyl-6-methoxy-5-(pentyloxy)quinolin-8-ylamino)pentyl)-4-methylpentanamide]	3.5 (≈ 6.8 µM)	2.3 (≈ 4.47 µM)	NC (NC, not cytotoxic up to 4760 ng/mL (4.76 μg/mL))	3.5 (≈ 6.8 µM)	6.5 (≈ 12.6 µM)	18.4 (≈ 35.8 µM)	> 20	> 20	1.68 (≈ 3.26 µM)	2.5 (≈ 4.86 µM)	2.5 (≈ 4.86 µM)	> 20	> 20	> 20	2.56 (≈ 4.97 µM)	5 (≈ 9.71 µM)	5 (≈ 9.71 µM)	10 (≈ 19.4 µM)	12.6 (≈ 24.4 µM)	20 (≈ 38.9 µM)	MIC [3]: 20 µg/mL (≈ 38.9 µM)
CCCCCOc1c(OC)cc(NC(C)CCCNC(=O)C(N)C(C)CC)c2nc(C(C)(C)C)ccc12 (stereo not drawn) [compound 96, 2-Amino-N-(4-(2-tert-butyl-6-methoxy-5-(pentyloxy)quinolin-8-ylamino)pentyl)-3-methylpentanamide]	> 4.76	> 4.76	NC (NC, not cytotoxic up to 4760 ng/mL (4.76 μg/mL))	8.65 (≈ 16.8 µM)	32.6 (≈ 63.4 µM)	> 20	> 20	> 20	4.95 (≈ 9.62 µM)	10 (≈ 19.4 µM)	10 (≈ 19.4 µM)	> 20	> 20	> 20	5.35 (≈ 10.4 µM)	20 (≈ 38.9 µM)	10 (≈ 19.4 µM)	10 (≈ 19.4 µM)	12.2 (≈ 23.7 µM)	20 (≈ 38.9 µM)	MIC [3]: 20 µg/mL (≈ 38.9 µM)
CCCCCOc1c(OC)cc(NC(C)CCCNC(=O)C(N)Cc2ccccc2)c2nc(C(C)(C)C)ccc12 (stereo not drawn) [compound 97, 2-Amino-N-(4-(2-tert-butyl-6-methoxy-5-(pentyloxy)quinolin-8-ylamino)pentyl)-3-phenylpropanamide]	2.5 (≈ 4.56 µM)	1.3 (≈ 2.37 µM)	NC (NC, not cytotoxic up to 4760 ng/mL (4.76 μg/mL))	4 (≈ 7.29 µM)	6.5 (≈ 11.8 µM)	> 20	> 20	> 20	2.29 (≈ 4.17 µM)	2.5 (≈ 4.56 µM)	2.5 (≈ 4.56 µM)	> 20	> 20	> 20	5.81 (≈ 10.6 µM)	> 20	10 (≈ 18.2 µM)	20 (≈ 36.4 µM)	14.9 (≈ 27.2 µM)	> 20	MIC [3]: > 20 µg/mL
CCCCCOc1c(OC)cc(NC(C)CCCNC(=O)C(N)Cc2cc3ccccc3[nH]2)c2nc(C(C)(C)C)ccc12 (stereo not drawn) [compound 98, 2-Amino-N-(4-(2-tert-butyl-6-methoxy-5-(pentyloxy)quinolin-8-ylamino)pentyl)-3-(1H-indol-2-yl)propanamide]	> 4.76	> 4.76	NC (NC, not cytotoxic up to 4760 ng/mL (4.76 μg/mL))	1.81 (≈ 3.08 µM)	2.93 (≈ 4.98 µM)	18.8 (≈ 31.9 µM)	> 20	> 20	1.21 (≈ 2.06 µM)	2.5 (≈ 4.25 µM)	2.5 (≈ 4.25 µM)	> 20	> 20	> 20	1.95 (≈ 3.32 µM)	10 (≈ 17 µM)	5 (≈ 8.51 µM)	5 (≈ 8.51 µM)	8.47 (≈ 14.4 µM)	20 (≈ 34 µM)	MIC [3]: 10 µg/mL (≈ 17 µM)
